Measured values taken from ChEMBL document CHEMBL1142436, “Design and synthesis of 4-substituted indolo[3,2-e][1,2,3]triazolo[1,5-a]pyrimidine derivatives with antitumor activity” (2008).

Legend:
Assay type in all cases: functional
HL-60 = test: Growth inhibition of human HL60 cells after 48 hrs; details: HL-60, 48 h
Method in brief: (§1)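 NCI ~60-line screen. Cells were grown in RPMI 1640 with 5% FBS and 2 mM L-glutamine and plated at 5000–40000 cells/well. After a 24 h preincubation, five drug concentrations from DMSO stocks were added for 48 h at 37 °C. Cells were TCA-fixed, stained with SRB and read at 515 nm. GI50 was taken from time-zero and control absorbances and reported as pGI50.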

KM12 = test: Growth inhibition of human KM12 cells after 48 hrs; details: KM12, 48 h; method in brief: as §1
UACC-62 = test: Growth inhibition of human UACC62 cells after 48 hrs; details: UACC-62, 48 h
Method in brief: (§2)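 NCI 60-line screen: cells in RPMI 1640 with 5% FBS and 2 mM L-glutamine, plated at 5000–40000 cells/well, grown 24 h (37 °C, 5% CO₂), then exposed to five 10-fold or ½-log dilutions (DMSO stock) for 48 h. Fixed with TCA (final 10% for adherent cells, 16% for suspension cells), then SRB stained with absorbance at 515 nm. GI50 from percentage growth relative to time-zero and control wells.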

SF-539 = test: Growth inhibition of human SF539 cells after 48 hrs; details: SF-539, 48 h; method in brief: as §1
SF-295 = test: Growth inhibition of human SF295 cells after 48 hrs; details: SF-295, 48 h; method in brief: as §1
SK-MEL-5 = test: Growth inhibition of human SK-MEL5 cells after 48 hrs; details: SK-MEL-5, 48 h; method in brief: as §1
HT-29 = test: Growth inhibition of human HT29 cells after 48 hrs; details: HT-29, 48 h; method in brief: as §1
MOLT-4 = test: Growth inhibition of human MOLT4 cells after 48 hrs; details: MOLT-4, 48 h; method in brief: as §1
NCI-H322M = test: Growth inhibition of human NCI-H322M cells after 48 hrs; method in brief: as §1
RXF 393 = test: Growth inhibition of human RXF393 cells after 48 hrs; details: RXF 393, 48 h; method in brief: as §1
SNB-19 = test: Growth inhibition of human SNB19 cells after 48 hrs; details: SNB-19, 48 h; method in brief: as §2
CCRF-CEM = test: Growth inhibition of human CCRF-CEM cells after 48 hrs; method in brief: as §1
OVCAR-5 = test: Growth inhibition of human OVCAR5 cells after 48 hrs; details: OVCAR-5, 48 h; method in brief: as §1
Malme-3M = test: Growth inhibition of human MALME3M cells after 48 hrs; method in brief: as §1
HCT-116 = test: Growth inhibition of human HCT116 cells after 48 hrs; details: HCT-116, 48 h; method in brief: as §1
MDA-MB-231 = test: Growth inhibition of human MDA-MB-231 cells after 48 hrs; details: MDA-MB-231, 48 h; method in brief: as §1
NCI-H23 = test: Growth inhibition of human NCI-H23 cells after 48 hrs; details: Homo sapiens, NCI-H23, 48 h; method in brief: as §1
UACC-257 = test: Growth inhibition of human UACC257 cells after 48 hrs; details: UACC-257, 48 h; method in brief: as §2
LOX IMVI = test: Growth inhibition of human LOXIMVI cells after 48 hrs; method in brief: as §1
SF-268 = test: Growth inhibition of human SF268 cells after 48 hrs; details: SF-268, 48 h; method in brief: as §1
A498 = test: Growth inhibition of human A498 cells after 48 hrs; details: A498, 48 h; method in brief: as §1
HOP-92 = test: Growth inhibition of human HOP92 cells after 48 hrs; details: HOP-92, 48 h; method in brief: as §1
M14 = test: Growth inhibition of human M14 cells after 48 hrs; details: M14, 48 h; method in brief: as §1
DU-145 = test: Growth inhibition of human DU145 cells after 48 hrs; details: DU-145, 48 h; method in brief: as §1
TK-10 = test: Growth inhibition of human TK10 cells after 48 hrs; details: TK-10, 48 h; method in brief: as §2
NCI-H226 = test: Growth inhibition of human NCI-H226 cells after 48 hrs; details: NCI-H226, 48 h; method in brief: as §1
MCF7 = test: Growth inhibition of human MCF7 cells after 48 hrs; details: MCF7, 48 h; method in brief: as §1
OVCAR-8 = test: Growth inhibition of human OVCAR8 cells after 48 hrs; details: OVCAR-8, 48 h; method in brief: as §1
U-251 = test: Growth inhibition of human U251 cells after 48 hrs; details: U-251, 48 h; method in brief: as §2
CAKI-1 = test: Growth inhibition of human CAKI1 cells after 48 hrs; details: CAKI-1, 48 h; method in brief: as §1
RPMI-8226 = test: Growth inhibition of human RPMI8226 cells after 48 hrs; details: RPMI-8226, 48 h; method in brief: as §1
IGROV-1 = test: Growth inhibition of human IGROV1 cells after 48 hrs; details: IGROV-1, 48 h; method in brief: as §1
NCI-H522 = test: Growth inhibition of human NCI-H522 cells after 48 hrs; details: NCI-H522, 48 h, read-out: pTGI (converted); method in brief: as §1
EKVX = test: Growth inhibition of human EKVX cells after 48 hrs; method in brief: as §1

SMILES: CCCCN(CCCC)CCCn1c(=O)c2c3ccccc3n(C)c2n2nnc(-c3ccccc3)c12
- GI50 (HL-60): 2.57 µM
- TGI (HL-60; read-out: pTGI (converted)): 41.7 µM
- GI50 (KM12): 33.9 µM
- TGI (KM12; read-out: pTGI (converted)): > 100 µM
- GI50 (UACC-62): 22.4 µM
- TGI (UACC-62; read-out: pTGI (converted)): 85.1 µM
- GI50 (SF-539): 66.1 µM
- TGI (SF-539; read-out: pTGI (converted)): > 100 µM
- GI50 (SF-295): 31.6 µM
- TGI (SF-295; read-out: pTGI (converted)): > 100 µM
- GI50 (SK-MEL-5): 31.6 µM
- TGI (SK-MEL-5; read-out: pTGI (converted)): > 100 µM
- GI50 (HT-29): 7.76 µM
- TGI (HT-29; read-out: pTGI (converted)): 36.3 µM
- GI50 (MOLT-4): 13.8 µM
- TGI (MOLT-4; read-out: pTGI (converted)): > 100 µM
- GI50 (NCI-H322M): 28.8 µM
- TGI (NCI-H322M; read-out: pTGI (converted)): > 100 µM
- GI50 (RXF 393): 14.1 µM
- TGI (RXF 393; read-out: pTGI (converted)): 42.7 µM
- GI50 (SNB-19): > 100 µM
- TGI (SNB-19; read-out: pTGI (converted)): > 100 µM
- GI50 (CCRF-CEM): 4.17 µM
- TGI (CCRF-CEM; read-out: pTGI (converted)): 91.2 µM
- GI50 (OVCAR-5): 22.4 µM
- TGI (OVCAR-5; read-out: pTGI (converted)): > 100 µM
- GI50 (Malme-3M): 28.2 µM
- TGI (Malme-3M; read-out: pTGI (converted)): 89.1 µM
- GI50 (HCT-116): 18.6 µM
- TGI (HCT-116; read-out: pTGI (converted)): > 100 µM
- GI50 (MDA-MB-231): 36.3 µM
- TGI (MDA-MB-231; read-out: pTGI (converted)): > 100 µM
- CC50 (NCI-H23; read-out: Log LC50 (the source's name) (converted)): 12.9 µM
- TGI (NCI-H23; read-out: pTGI (converted)): 63.1 µM
- GI50 (UACC-257): 28.8 µM
- TGI (UACC-257; read-out: pTGI (converted)): 83.2 µM
- GI50 (LOX IMVI): 28.2 µM
- TGI (LOX IMVI; read-out: pTGI (converted)): > 100 µM
- GI50 (SF-268): > 100 µM
- TGI (SF-268; read-out: pTGI (converted)): > 100 µM
- GI50 (A498): 42.7 µM
- TGI (A498; read-out: pTGI (converted)): > 100 µM
- GI50 (HOP-92): 18.6 µM
- TGI (HOP-92; read-out: pTGI (converted)): 44.7 µM
- GI50 (M14): 21.4 µM
- TGI (M14; read-out: pTGI (converted)): > 100 µM
- GI50 (DU-145): 47.9 µM
- TGI (DU-145; read-out: pTGI (converted)): > 100 µM
- GI50 (TK-10): 1.91 µM
- TGI (TK-10; read-out: pTGI (converted)): 22.4 µM
- GI50 (NCI-H226): 57.5 µM
- TGI (NCI-H226; read-out: pTGI): > 100 µM
- GI50 (MCF7): 37.2 µM
- TGI (MCF7; read-out: pTGI (converted)): > 100 µM
- GI50 (OVCAR-8): 39.8 µM
- TGI (OVCAR-8; read-out: pTGI (converted)): > 100 µM
- GI50 (U-251): 33.1 µM
- TGI (U-251; read-out: pTGI (converted)): > 100 µM
- GI50 (CAKI-1): 50.1 µM
- TGI (CAKI-1; read-out: pTGI (converted)): > 100 µM
- GI50 (RPMI-8226): 6.03 µM
- TGI (RPMI-8226; read-out: pTGI (converted)): 49 µM
- LC50 (IGROV-1): > 50.1 µM
- TGI (NCI-H522): 10.7 µM
- GI50 (EKVX): 56.2 µM
- TGI (EKVX; read-out: pTGI (converted)): > 100 µM
